# Sampled rows, rich in hits. Any-hit rate of the full collection: about 3.9%.
# CHOP UPR activ: apoptotic UPR (CHOP) activation; CHO-CHOP luciferase reporter, luminescence; percent of tunicamycin response over DMSO baseline; 0.34% of 330,000 active; activation, % at 10 µM;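 active = at 10 µM dose, activation of 40% or more, normalized to positive control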;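 note: 100% = tunicamycin at 10 µg/mL and 0% = DMSO alone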
#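 Evaluation: % reporter activation, DMSO baseline versus tunicamycin full activation; System: CHO-CHOP luciferase reporter cell line; Input: 500 cells/well; Incubation: 6 h compound treatment, 37 °C; Measured by: Steady-Glo luciferase luminescence; Dosing: one dose, 10 µM in 0.5% DMSO; Buffer or medium: F12 medium, 10% FBS; Benchmarks: positive tunicamycin 10 µg/mL, negative DMSO alone.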
# Jurkat NFkB inh: inhibitors of the PMA/ionomycin-induced NF-kB reporter in Jurkat cells; inhibition, % at 4 µM; PMA/ionomycin-induced NF-kB luciferase reporter, luminescence; 0.53% of 330,000 active; in the data active = inhibition above about 50%
# UPR XBP1 act: adaptive UPR (XBP1) activation; CHO-XBP1 luciferase reporter, IRE1-XBP1 UPR activation, luminescence; percent of tunicamycin response, DMSO as zero; activation, % at 20 µM; 0.33% of 330,000 active;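 active = versus positive control, 20 µM dose yields 30% or more activation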;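 note: 100% = tunicamycin at 10 µg/mL and 0% = DMSO only wells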
#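 Test system: CHO-XBP1 luciferase reporter cells | Buffer or medium: Serum-containing F12 medium, 10% FBS | Schedule: 6 h compound exposure at 37 °C, 5% CO2 | Detection: Steady-Glo luciferase glow luminescence, 10 min after reagent addition | Read-out basis: Activation, % of tunicamycin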
# CHOP inh: inhibitors of CHOP induction in ER stress response; CHO-K1 CHOP-promoter luciferase, tunicamycin-induced, 15-18 h; inhibition, % at 10 µM; 3.8% of 220,000 active;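 active = compounds that reduced the stress-induced luciferase reporter signal by more than about 70% of percent inhibition, limit read from the data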;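 note: 0% = tunicamycin plus vehicle and 100% = wells without tunicamycin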
# 697 NFkB inh: inhibitors of the PMA/ionomycin-induced NF-kB reporter in 697 B cells; inhibition, % at 4 µM; 0.33% of 330,000 active; 697 B-cell NF-kB luciferase reporter, 16 h; AID 435022; in the data active = inhibition above about 35%
# Gli-Sufu block: blocks Gli-Sufu signaling in a luciferase reporter | Sufu-KO-LIGHT fibroblasts, Gli luciferase reporter luminescence | inhibition, % at 5 µM | 0.74% of 340,000 active;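 active = inhibition above about 55%, limit read from the data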;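 note: 0% = DMSO-treated cells and 100% = wells with medium but no cells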
# CHOP inh conf: confirmation of CHOP induction inhibitors; shares compounds with CHOP inh; CHO-CHOP promoter luciferase reporter, tunicamycin-induced, luminescence; inhibition, % at 10 µM; 45% of 2,100 active; AID 504437;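 active = mean of three repeat readings of reporter signal inhibition above a set limit, cut at about 70% in these data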;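 note: 0% = tunicamycin plus vehicle and 100% = wells lacking tunicamycin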
# * = called active by the depositor; nt = no result given; ! = a repeat was not active.
SMILES,CHOP UPR activ,Jurkat NFkB inh,UPR XBP1 act,CHOP inh,697 NFkB inh,Gli-Sufu block,CHOP inh conf
Oc1c(CN2CCCC(C(F)(F)F)C2)cc(Cl)c2ccccc12 (configuration not stated),-1.1,-7.9,-3.7,nt,-29.2,6.7,nt
O=C(Nc1nnc(COc2ccccc2F)s1)Nc1ccccc1F,-0.3,3.3,4.9,99.1*,21.1,0.1,-6.4
CC(/C=N/Nc1nnc2c(n1)[nH]c1ccccc12)=C\c1ccco1,-0.2,-34.7,-1.9,107.1*,-13.7,-12.6,-26.8
Cc1cccc(C)c1NC(=O)COc1ccccc1C(=O)Nc1ccc(Br)cn1,2.3,2.2,3.4,106.3*,11.2,4.0,101.5*
NC(=O)CC(NC(=O)Cc1cccc2ccccc12)c1ccc(NCc2ccccc2)c([N+](=O)[O-])c1 (configuration not stated),1.4,2.1,0.4,101.0*,-6.0,-3.1,91.4*
N#CC1=C(SCC(=O)c2ccccc2)NC2=C(C(=O)CCC2)C1c1ccco1 (configuration not stated),8.1,9.8,6.0,-53.0,-166.1,-102.6,nt
O=S(=O)(NCC(Nc1ccccc1)c1ccccc1)c1ccc(Cl)cc1 (configuration not stated),0.3,-20.4,-2.4,101.6*,-22.4,1.7,32.8
O=C1ON=C(c2ccccc2)/C1=C/c1ccco1,2.9,3.4,9.5,104.1*,2.5,33.7,-79.6
C/C(=N/Nc1nc(C)c(C)s1)c1cccc([N+](=O)[O-])c1,2.1,-43.2,0.6,nt,-24.7,-24.1,nt
COc1ccccc1NC(=O)c1c(Nc2ccccc2C)sc(C(=O)Nc2cccc(Cl)c2)c1N,22.7,3.3,-0.9,100.0*,4.0,8.0,131.0*
Cc1ccccc1CS(=O)(=O)CCC(=O)NCc1ccc(F)cc1Cl,-1.1,8.8,0.6,nt,4.7,-1.9,nt
CC(C)CCn1c(N2CCN(c3cccc(Cl)c3)CC2)nc2c1c(=O)[nH]c(=O)n2C,4.8,-11.0,4.6,105.8*,-63.8,13.0,65.5
O=C(COC(=O)c1ccccc1O)NCc1ccc2c(c1)OCO2,1.4,-48.9,-0.4,nt,-4.2,-11.5,nt
O=C(c1cc(-c2ccccc2O)on1)N1CCc2ccccc2C1,1.5,-5.5,-2.0,105.9*,-0.9,-0.7,2.1
COc1ccc(C2=C(CN(C)C)C(c3ccccc3)c3ccccc3O2)cc1 (configuration not stated),1.0,8.6,-0.9,104.0*!,10.3,0.7,43.3
Cc1ccc(NC(=O)/C(=C\c2ccc([N+](=O)[O-])cc2)NC(=O)c2ccccc2)cc1,3.2,12.5,-0.1,98.1*,19.7,4.6,-4.1
O=C(Cn1ccccc1=S)c1ccc(Cl)c(Cl)c1,1.4,-11.2,1.0,nt,14.4,-6.2,nt
CCN(Cc1ccccc1)S(=O)(=O)c1ccc(F)cc1,-0.3,-2.2,-1.9,nt,-5.5,-15.1,nt
COc1cccc(Oc2ccc(C(F)(F)F)cc2NC(=O)CN2C(=O)NC3(CCCC3)C2=O)c1,-0.1,-2.7,-3.3,nt,-11.0,3.6,nt
COc1ccc(C(C)NC(=O)c2ccncc2)cc1OC (configuration not stated),2.9,6.6,-8.5,nt,15.3,1.0,nt
CNc1oc(-c2ccc(C)cc2)nc1P(=O)(c1ccccc1)c1ccccc1,1.3,-123.9,2.2,106.6*,-111.8,3.9,42.8
COc1ccc(Cl)cc1NC(=O)Cn1c(C)csc1=O,4.2,5.1,-1.4,nt,12.8,-6.0,nt
ClC(Cl)(c1nnnn1-c1ccccc1)c1nnnn1-c1ccccc1,nt,nt,nt,108.2*,nt,13.2,30.3
CN(C)CCCOc1cccc(Oc2ccccc2)c1,1.0,-3.7,-1.5,-7.6,1.5,2.1,nt
NC(N)=N/N=C/c1ccc(OCc2ccc(Cl)cc2)cc1,5.7,34.4,5.1,107.2*,-132.5,-7.0,2.8
SMILES,CHOP UPR activ,Jurkat NFkB inh,UPR XBP1 act,CHOP inh,697 NFkB inh,Gli-Sufu block,CHOP inh conf
CCCOC(=O)CSc1nnc(-c2ccc(Cl)cc2Cl)o1,-1.3,-6.2,-7.1,97.6*,17.3,-0.5,30.2
COc1cc(C)ccc1S(=O)(=O)N1CCN(C23CC4CC(CC(C4)C2)C3)CC1,-0.6,-2.9,-0.4,105.1*,6.2,19.6,12.0
O=C1C2=C(NC(=S)NC2c2ccc(Cl)cc2)NC(c2ccc(Cl)cc2)N1c1ccc(Cl)cc1 (configuration not stated),3.9,-7.9,8.9,98.0*,-10.2,-2.5,53.0
CCC(=O)N1N=C(c2c(-c3ccccc3)c3cc(Cl)ccc3[nH]c2=O)CC1c1ccco1 (configuration not stated),1.9,9.2,0.5,103.2*,14.9,11.0,116.4*
Cc1cccc(N(C(=O)c2snc(C(N)=O)c2N)C(C(=O)NCc2ccccc2)c2ccncc2)c1 (configuration not stated),8.3,-14.3,5.7,nt,-5.7,37.5,nt
CCc1nc2c(cnn2-c2ccc(Cl)cc2)c(=O)n1-c1ccc(OC)cc1,1.4,6.5,5.2,100.8*,-3.9,15.4,87.6*
Clc1ccc(Cn2ncc3c(N4CCCCC4)ncnc32)cc1,0.4,-4.9,3.3,57.9,18.1,3.2,nt
Cc1nc2ccccc2c2oc(C(=O)Nc3ccc(C(C)C)cc3)cc12,0.2,0.2,2.0,16.8,-28.9,20.1,nt
CC(C)(C)c1nnc(N/N=C/c2cc(Br)ccc2O)n(N)c1=O,nt,nt,nt,106.5*,nt,54.9,117.5*
CCCCCc1c(C)nc(Nc2ccccc2)[nH]c1=O,-0.8,16.7,-4.2,104.3*,-22.1,-10.0,85.8*
CCCc1cc(=O)[nH]c(SCCOc2ccc(Cl)cc2)n1,-0.6,-9.4,-0.5,101.1*,11.6,-2.2,-8.4
COCCN(Cc1ccc(F)cc1)C(=O)c1cc2ccccc2oc1=O,1.7,4.9,-3.4,nt,6.0,-3.8,nt
Cc1csc(NC(=O)c2cc(C)on2)n1,0.4,-48.7,-2.2,nt,-46.6,-50.0,nt
C[N+]1(CCC(=O)c2ccccc2)CCCCC1,-0.4,-3.8,-1.5,97.3*,2.5,-7.0,10.2
C[C@H]([C@H](O)c1ccccc1)N(C)C(=O)CN,-0.8,-19.2,1.7,nt,-3.9,-5.5,nt
c1ccc(C(c2c[nH]c3ccccc23)c2c[nH]c3ccccc23)nc1,1.3,-25.2,-1.6,56.9,-15.6,3.0,nt
O=C1O/C(=C\c2ccccc2)c2ccccc21,5.2,5.9,5.8,-6.0,-21.7,-18.1,nt
O=C(Nc1ccccc1NC(=O)NC1CCCCC1)NC1CCCCC1,3.4,-5.7,1.8,103.6*,5.2,1.1,114.1*
O=S1(=O)c2ccccc2N=NN1Cc1ccc(Cl)cc1,-0.6,-3.5,-2.4,108.8*,-5.7,-0.9,16.3
